Results gathered from unrelated publications.
Lines come from different studies, so protocols differ.
Target: Mitogen-activated protein kinase 15 (MAPK15, Homo sapiens, UniProt Q8TD08)
Residues used in one study (Q8TD08 1-544): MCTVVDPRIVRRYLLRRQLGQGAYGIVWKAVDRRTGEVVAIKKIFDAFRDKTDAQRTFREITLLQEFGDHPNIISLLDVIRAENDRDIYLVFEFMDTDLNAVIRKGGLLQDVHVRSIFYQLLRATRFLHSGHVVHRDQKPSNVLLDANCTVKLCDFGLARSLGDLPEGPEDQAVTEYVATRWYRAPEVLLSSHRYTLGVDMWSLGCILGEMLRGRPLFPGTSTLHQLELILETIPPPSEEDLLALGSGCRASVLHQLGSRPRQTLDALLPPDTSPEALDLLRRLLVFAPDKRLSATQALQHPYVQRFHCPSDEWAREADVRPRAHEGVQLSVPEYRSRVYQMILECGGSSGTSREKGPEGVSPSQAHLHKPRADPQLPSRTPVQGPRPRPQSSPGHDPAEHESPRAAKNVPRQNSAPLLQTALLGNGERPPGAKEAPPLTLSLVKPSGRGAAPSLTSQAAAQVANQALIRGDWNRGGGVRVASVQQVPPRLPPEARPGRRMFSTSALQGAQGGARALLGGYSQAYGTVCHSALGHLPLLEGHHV

With `COc1cc(Nc2cnc(C#N)c(O[C@H](C)CN(C)C)n2)ncc1-c1cnn(C)c1` the remaining activity was 101% (enzyme activity; inhibitor; radiometric; 1 µM).
`Cc1nccc(COC(=O)N2C[C@@H]3[C@@H](CNC(=O)c4ccc5[nH]nnc5c4)[C@@H]3C2)n1` has a remaining binding of 100% (cell-free assay; competition with immobilised ligand; 1 µM).
`FC(F)(F)Oc1cccc(-c2cnc3ccc(-c4ccncc4)nn23)c1` gave an activity vs control of 29% (enzyme activity; inhibitor; radiometric; 1 µM).
The remaining activity of `O=C(Nc1cnn(-c2csc(C(=O)NC3COC3)c2)c1)Nc1c(F)cccc1Cl` is reported as 108% (enzyme activity; inhibitor; 5 µM).
With `Cn1cnc(Br)c1C1=CN(c2ncnc3[nH]cnc23)CCS1` the inhibition was 80.2% (enzyme activity; inhibitor; radiometric; 2 µM).
With `CC(C)(C)c1nc(-c2cccc(NS(=O)(=O)c3c(F)cccc3F)c2F)c(-c2ccnc(N)n2)s1` the remaining activity was 80% (enzyme activity; inhibitor; radiometric; 1 µM).
The remaining activity of `Nc1nc(Nc2ccccc2)sc1C(=O)c1c(F)cccc1F` is reported as 14% (enzyme activity; inhibitor; 10 µM).
For `CCC(=N\O)/C(C)=C/c1ccc(F)cc1`, the remaining binding was 95% (cell-free assay; competition with immobilised ligand; 1 µM).
`Cc1ccc(C(=O)Nc2ccc(CN3CCN(C)CC3)c(C(F)(F)F)c2)cc1C#Cc1cnc2cccnn12` has a remaining activity of 77% (enzyme activity; inhibitor; 23.5 nM).
`FC(F)c1nc2ccccc2n1-c1nc(N2CCOCC2)nc(N2CCOCC2)n1` has a remaining activity of 92% (enzyme activity; inhibitor; 10 µM).
`O=C(Nc1cccnn1)N1CCC(=Cc2cccc(Oc3ccc(C(F)(F)F)cn3)c2)CC1` has a remaining binding of 83% (cell-free assay; competition with immobilised ligand; 1 µM).
`O=C(Nc1cnn(-c2csc(C(=O)NC3COC3)c2)c1)Nc1ccccc1Cl` gave a remaining activity of 140% (enzyme activity; inhibitor; 5 µM).
`CO[C@@H](C)c1c(Nc2ccc([C@@H](N(C)C(=O)C3CCS(=O)(=O)CC3)C(F)(F)F)cc2)cnc2cc(Cl)nn12` has a remaining binding of 81% (cell-free assay; competition with immobilised ligand; 1 µM).
`Nc1nc(NC2CCCCC2)sc1C(=O)c1ccccc1` gave a remaining activity of 18% (enzyme activity; inhibitor; 10 µM).
